Activity calls are given as the source filed them. No cut-off for these calls is given here.
How the values were obtained:
[1] = Volume of distribution at steady state in Sprague-Dawley rat at 2 mg/kg, iv after 0.25 to 24 hrs by LC-MS/MS analysis; assay type: ADME, organism-based; settings: in vivo
Method in brief: (§1)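 Male Sprague-Dawley rats, 6–8 weeks old, received a single dose of 10 mg/kg p.o. or 2 mg/kg i.v. The vehicle was 5% DMSO, 10% Solutol and 85% saline at pH 7. Blood was taken by cardiac puncture at 0.083–24 h (p.o.) or 0.25–24 h (i.v.), and plasma was measured by LC-MS/MS. Values are mean ± SD, n = 3.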

Histone deacetylase 2 = Histone deacetylase 2 (Homo sapiens, UniProt Q92769); assay: Inhibition of HDAC2 (unknown origin) by FDL assay
Histone deacetylase 2, sequence (Q92769 whole entry): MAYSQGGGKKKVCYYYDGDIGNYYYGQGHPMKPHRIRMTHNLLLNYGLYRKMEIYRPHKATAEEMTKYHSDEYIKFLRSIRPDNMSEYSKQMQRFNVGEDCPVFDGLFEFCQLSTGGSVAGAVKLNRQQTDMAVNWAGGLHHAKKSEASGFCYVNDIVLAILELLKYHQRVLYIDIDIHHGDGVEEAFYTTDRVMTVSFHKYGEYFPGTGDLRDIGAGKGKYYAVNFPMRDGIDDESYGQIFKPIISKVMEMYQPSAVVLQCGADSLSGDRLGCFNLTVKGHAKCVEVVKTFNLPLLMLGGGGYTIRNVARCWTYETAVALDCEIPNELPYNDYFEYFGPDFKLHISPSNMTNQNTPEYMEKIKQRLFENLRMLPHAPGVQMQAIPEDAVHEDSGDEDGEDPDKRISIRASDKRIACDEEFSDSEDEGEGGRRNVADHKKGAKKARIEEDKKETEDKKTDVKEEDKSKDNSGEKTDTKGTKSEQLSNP
Method in brief: (§2)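 Selectivity testing by FDL assay at concentrations up to 200 µM. SIRT1-2 assays run by an outside contract provider. Values reported as IC50.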

ASPC1 [2] = assay: Inhibition of cell migration of human AsPC1 cells at 10 umol/L incubated for 24 hrs by inverted microscopy relative to control; assay type: functional; settings: ASPC1, 24 h
Method in brief: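 PDAC cells are grown to a confluent monolayer at 37 °C in 5% CO2. The monolayer is scratched with a 200 μL pipette tip to make a gap of constant width, then washed with PBS. Cells are exposed to a range of compound concentrations. They are imaged by inverted microscope after 24 h. Migrated cells are counted by hand, and inhibition is expressed relative to untreated wells (100%).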

SW-620 = assay: Antiproliferative activity against human SW620 cells assessed as reduction in cell viability incubated for 72 hrs by MTT assay; assay type: functional, cell-based
PANC-1 [3] = assay: Antitumor activity against human PANC1 cells xenografted in BALB/c nude mouse assessed as slowing of tumor growth at 100 to 150 mg/kg/day, po for 30 days; assay type: functional, organism-based
Method in brief: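 Female BALB/c nude mice, 6-8 weeks old, injected subcutaneously in the right flank with 5×10^6–1×10^7 PANC-1 cells. At 130-150 mm³, mice randomized into 4 groups (n = 6) and dosed orally once daily for 30 days against vehicle. Tumor volume followed over time. Inhibition rate assessed against control.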

HepG2 = assay: Antiproliferative activity against human HepG2 cells assessed as reduction in cell viability incubated for 72 hrs by MTT assay; assay type: functional, cell-based
PANC-1 [4] = assay: Induction of cell cycle arrest in human PANC1 cells assessed as increase in accumulation at G2 phase incubated for 48 hrs by propidium iodide staining based flow cytometry; assay type: functional
Method in brief: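 PANC-1 and BXPC-3 cells in 6-well plates treated with a concentration series for 48 h. Stained with 50 µg/mL propidium iodide for 30 min in the dark. DNA content analysed by flow cytometry for cell-cycle phase distribution.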

[5] = biological target: T1, NAD-dependent protein deacylase sirtuin-6 (Homo sapiens, UniProt Q8N6T7); assay: Activation of N-terminal his-tagged human SIRT6 expressed in Escherichia coli M15 [pREP4] assessed as increase in deacetylation activity incubated for 2 hrs using Ac-RYQK(Ac)-AMC substrate by HPLC analysis
T1 sequence (Q8N6T7 whole entry): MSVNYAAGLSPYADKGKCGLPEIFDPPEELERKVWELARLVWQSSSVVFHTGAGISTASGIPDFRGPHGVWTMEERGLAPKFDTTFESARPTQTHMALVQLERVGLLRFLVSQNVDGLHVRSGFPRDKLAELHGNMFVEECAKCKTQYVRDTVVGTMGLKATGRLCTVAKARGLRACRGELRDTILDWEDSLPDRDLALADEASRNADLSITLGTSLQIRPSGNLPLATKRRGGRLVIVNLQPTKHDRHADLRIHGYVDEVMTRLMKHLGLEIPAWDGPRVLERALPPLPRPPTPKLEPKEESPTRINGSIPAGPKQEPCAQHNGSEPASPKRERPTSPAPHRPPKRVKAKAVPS

Bel-7402 = assay: Antiproliferative activity against human Bel7402 cells assessed as reduction in cell viability incubated for 72 hrs by MTT assay; assay type: functional, cell-based
[6] = Toxicity in BALB/c nude mouse xenografted with human PANC1 cells assessed as induction of body weight loss at 100 to 150 mg/kg/day, po for 30 days; assay type: organism-based, PANC-1; settings: in vivo, 720 h
Method in brief: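 Female BALB/c nude mice, 6–8 weeks old, received 5×10⁶–1×10⁷ PANC-1 cells subcutaneously in the right flank. Once tumors reached 130–150 mm³, mice were randomized (n = 6) to vehicle or 100 or 150 mg/kg/d given orally for 30 days. Body weight and toxicity were monitored against the vehicle group.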

[7] = biological target: T1, NAD-dependent protein deacylase sirtuin-6; assay: […] in human BxPC3 cells assessed as reduction in H3K9ac levels incubated for 72 hrs by Western blot analysis; assay type: cell-based; settings: BXPC-3
Method in brief: (§3)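 Cells incubated 72 h with various compound concentrations; whole-cell RIPA lysates with protease inhibitors, BCA-normalised, separated on 12% SDS-PAGE, transferred to PVDF, blocked in 5% milk or BSA. Probed 10 h at 4 °C with antibodies to SIRT6, acetyl-H3K9/K18/K56, total H3, Lin28b, Myc, IGF2BP3, β-actin; HRP secondary, chemiluminescent detection.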

BXPC-3 = assay: Inhibition of colony formation in human BxPC3 cells incubated for 9 to 18 days by crystal violet staining based assay; assay type: functional, cell-based
Method in brief: (§4)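 Cells are seeded per well at the line-specific density: BXPC-3 750, PANC-1 500, AsPC-1 2200, MIAPaCa-2 500. Compound at several concentrations is added after 24 h. Incubation runs 9–18 days (BXPC-3 18 days, PANC-1 14 days). Cells are then fixed with 4% paraformaldehyde and stained with crystal violet, and colonies of more than 50 cells are counted.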

ASPC1 [8] = assay: Inhibition of colony formation in human AsPC1 cells incubated for 9 to 18 days by crystal violet staining based assay; assay type: functional, cell-based; method in brief: as §4
[9] = biological target: T1, NAD-dependent protein deacylase sirtuin-6; assay: […] in human BxPC3 cells assessed as reduction in H3K18ac levels incubated for 72 hrs by Western blot analysis; assay type: cell-based; settings: BXPC-3; method in brief: as §3
Histone deacetylase 1 = Histone deacetylase 1 (Homo sapiens, UniProt Q13547); assay: Inhibition of HDAC1 (unknown origin) by FDL assay; method in brief: as §2
Histone deacetylase 1, sequence (Q13547 whole entry): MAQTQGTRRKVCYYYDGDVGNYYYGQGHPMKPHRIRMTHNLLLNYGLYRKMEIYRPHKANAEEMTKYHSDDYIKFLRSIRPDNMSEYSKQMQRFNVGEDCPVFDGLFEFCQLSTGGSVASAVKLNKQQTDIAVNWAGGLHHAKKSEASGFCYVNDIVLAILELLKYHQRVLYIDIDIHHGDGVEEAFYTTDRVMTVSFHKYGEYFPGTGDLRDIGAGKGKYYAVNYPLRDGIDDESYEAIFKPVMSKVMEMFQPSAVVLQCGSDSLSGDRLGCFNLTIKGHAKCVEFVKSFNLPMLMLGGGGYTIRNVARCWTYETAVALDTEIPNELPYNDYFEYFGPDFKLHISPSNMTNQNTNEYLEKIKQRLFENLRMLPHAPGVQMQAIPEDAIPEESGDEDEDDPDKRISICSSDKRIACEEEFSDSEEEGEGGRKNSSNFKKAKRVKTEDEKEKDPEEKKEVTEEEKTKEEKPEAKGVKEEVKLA

[10] = AUC (0 to t) in Sprague-Dawley rat at 10 mg/kg, po after 0.083 to 24 hrs by LC-MS/MS analysis; assay type: ADME, organism-based; settings: in vivo
Method in brief: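 Male Sprague-Dawley rats, 6-8 weeks old. Dosing solution of 10 (PO) or 2 (IV) mg/mL in 5% DMSO, 10% Solutol and 85% saline, pH 7. Blood taken by cardiac puncture at 0.083–24 h (PO) or 0.25–24 h (IV). Plasma levels measured by LC-MS/MS. Values are mean ± SD, n = 3.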

[11] = biological target: NAD-dependent protein deacetylase sirtuin-3, mitochondrial (Homo sapiens, UniProt Q9NTG7); assay: Inhibition of SIRT3 (unknown origin) by FDL assay
NAD-dependent protein deacetylase sirtuin-3, mitochondrial, sequence (Q9NTG7 whole entry): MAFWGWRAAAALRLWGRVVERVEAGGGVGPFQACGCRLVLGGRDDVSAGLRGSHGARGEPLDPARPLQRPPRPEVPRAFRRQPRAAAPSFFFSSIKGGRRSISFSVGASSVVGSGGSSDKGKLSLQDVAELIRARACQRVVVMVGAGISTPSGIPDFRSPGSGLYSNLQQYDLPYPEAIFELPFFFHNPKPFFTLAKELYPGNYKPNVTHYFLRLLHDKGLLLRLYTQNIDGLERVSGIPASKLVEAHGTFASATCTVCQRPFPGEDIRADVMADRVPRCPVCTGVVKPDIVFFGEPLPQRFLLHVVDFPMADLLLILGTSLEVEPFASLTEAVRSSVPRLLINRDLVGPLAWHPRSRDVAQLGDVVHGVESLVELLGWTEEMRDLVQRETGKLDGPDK
Method in brief: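 SIRT3 and SIRT5 tested by an outsourced FDL fluorogenic deacetylase assay, each from a different contract provider. The IC50 was determined for each enzyme, with concentrations going up to 200 μM.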

[12] = Tmax in Sprague-Dawley rat at 2 mg/kg, iv after 0.25 to 24 hrs by LC-MS/MS analysis; assay type: ADME, organism-based; settings: in vivo; method in brief: as §1
[13] = biological target: T1, NAD-dependent protein deacylase sirtuin-6; assay: In-vivo activation of SIRT6 in BALB/c nude mouse xenografted with human PANC1 cells assessed as reduction in Lin28b expression at 150 mg/kg/day, po for 30 days by IHC analysis; assay type: functional, organism-based; settings: PANC-1
Method in brief: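 Female BALB/c nude mice (6–8 weeks) bearing subcutaneous PANC-1 xenografts (5×10⁶–1×10⁷ cells, right flank), randomised at 130–150 mm³ tumours; oral dosing daily for 30 days versus vehicle (n=6). Tumour tissue stained by immunohistochemistry.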

- Vdss [1]: 1112.8 L/kg
- IC50 (Histone deacetylase 2): > 200 µM
- Activity [5]: Active
- inhibition [7]: Dose-dependent effect
- inhibition [9]: Dose-dependent effect
- IC50 (Histone deacetylase 1): > 200 µM
- AUCt [10]: 704.67 ng·mL·h
- IC50 [11]: > 200 µM
- Tmax [12]: 4.8 min
- Activity [13]: Active
Structure (SMILES): O=C(NC(c1ccccc1)c1ccccc1)c1cc(-c2cc3ccccc3o2)nc2ccccc12
- inhibition at 10 µM (ASPC1 [2]): 55.4%
- Activity (SW-620): Active
- Activity (PANC-1 [3]): Dose-dependent effect
- Activity (HepG2): Active
- Activity (PANC-1 [4]): Dose-dependent effect
- Activity (Bel-7402): Active
- Activity [6]: Non-Toxic
- inhibition (BXPC-3): Dose-dependent effect
- inhibition (ASPC1 [8]): Dose-dependent effect
